Assay results published in ChEMBL document CHEMBL3997810, “A Novel Potent Anticancer Compound Optimized from a Natural Oridonin Scaffold Induces Apoptosis and Cell Cycle Arrest through the Mitochondrial Pathway” (J Med Chem, 2017).
Active and inactive are the calls of the source. The rule behind the calls is not given here.

Legend:
MCF7 [1] = experiment: Antitumor activity against human MCF7 cells xenografted in Balb/c nude mouse assessed as tumor growth inhibition at 20 mg/kg/day, iv for 4 weeks relative to control; type: functional; settings: 672 h, read-out: TGI
How it was run: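 Six-week-old male BALB/c nude mice received 1 × 10^6 MCF-7 cells subcutaneously in the right flank. After 7 d of tumor growth, mice were randomized into groups of six. Dosing was 20 mg/kg iv once daily for 28 days in 10% DMF/2% poloxamer/88% saline. Tumor volume (L × W²/2) and body weight were recorded every 2 days. Inhibition = (1 − mean treated/control tumor weight) × 100%.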

Bel-7402 [2] = experiment: Antiproliferative activity against human Bel7402 cells at 1 uM after 72 hrs by MTT assay; type: functional, cell-based
Bel-7402 [3] = experiment: Antiproliferative activity against human Bel7402 cells after 72 hrs by MTT assay; type: functional, cell-based; settings: Bel-7402, 72 h
How it was run: (§1)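 MGC-803 and MCF-7 cells grown in DMEM (MCF-7 with 1× NEAA); Bel-7402 and K562 grown in RPMI 1640; all media with 10% FBS. Cells seeded at 3500/well, pre-incubated 24 h, then exposed to compounds in fresh medium (DMSO ≤0.25%) for 72 h at 37 °C. MTT read-out at 570 nm. Quadruplicate wells, repeated three times; means ± SD (n = 3).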

K562 = experiment: Antiproliferative activity against human K562 cells after 72 hrs by MTT assay; type: functional, cell-based; settings: K562, 72 h; how it was run: as §1
MCF7 [4] = experiment: Antiproliferative activity against human MCF7 cells after 72 hrs by MTT assay; type: functional, cell-based; settings: MCF7, 72 h; how it was run: as §1
MGC-803 = experiment: Antiproliferative activity against human MGC803 cells after 72 hrs by MTT assay; type: functional, cell-based; settings: MGC-803, 72 h; how it was run: as §1
[5] = Selectivity ratio of IC50 for human KB/CP4 cells to IC50 for human KB-3-1 cells
[6] = Selectivity ratio of IC50 for human L02 cells to IC50 for human Bel7402 cells
BEL-7404 tumor cell line = experiment: Antiproliferative activity against human Bel7404 cells after 48 hrs by MTT assay; type: functional, cell-based; settings: BEL-7404, 48 h
How it was run: (§2)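 Colorimetric MTT assay. KB-3-1, NCI-H460 and Bel-7404 cells were seeded at 4000 cells/well; resistant KB/CP4, NCI-H460/MX20 and Bel-7404/CP20 were seeded at 7000 cells/well. Cells were pre-incubated 24 h at 37 °C, 5% CO2, then exposed to a compound concentration series for 48 h with DMSO ≤0.25%. Absorbance read at 570 nm. Quadruplicate wells, three repeats; means ± SD.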

[7] = Antiproliferative activity against human KB/CP4 cells after 48 hrs by MTT assay; type: functional, cell-based; settings: KB/CP4, 48 h; how it was run: as §2
KB 3-1 = experiment: Antiproliferative activity against human KB-3-1 cells after 48 hrs by MTT assay; type: functional, cell-based; settings: KB 3-1, 48 h; how it was run: as §2
[8] = Antiproliferative activity against human BEL7404/CP20 cells after 48 hrs by MTT assay; type: functional, cell-based; settings: BEL7404/CP20, 48 h; how it was run: as §2
NCI-H460 = experiment: Antiproliferative activity against human NCI-H460 cells after 48 hrs by MTT assay; type: functional, cell-based; settings: NCI-H460, 48 h; how it was run: as §2
[9] = Antiproliferative activity against human NCI-H460/MX20 cells after 48 hrs by MTT assay; type: functional, cell-based; settings: NCI-H460/MX20, 48 h; how it was run: as §2
Mus musculus [10] = experiment: Toxicity in Balb/c nude mouse xenografted with human MCF7 cells assessed as changes in body weight at 20 mg/kg/day, iv for 4 weeks measured once in 2 days during compound dosing; type: organism-based; settings: in vivo
How it was run: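 Mice received 1 × 10^6 tumor cells subcutaneously in the right flank: MCF-7 in male BALB/c nude mice aged six weeks, H22 in male ICR mice aged five weeks. After 7 d they were randomized (six or eight per group). Dosing was 20 mg/kg iv daily in 10% DMF/2% poloxamer/88% saline for 21 or 28 days; saline control. Body weight was recorded every 2 days.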

Mus musculus [11] = experiment: Toxicity in Balb/c nude mouse xenografted with human MCF7 cells assessed as morphological changes in lungs at 20 mg/kg/day, iv for 4 weeks by hematoxylin and eosin staining based microscopic method; type: organism-based; settings: in vivo, 672 h
How it was run: (§3)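 Male BALB/c nude mice aged six weeks received 1 × 10^6 MCF-7 cells subcutaneously in the right flank. After 7 d they were randomized and dosed 20 mg/kg iv once daily in 10% DMF/2% poloxamer/88% saline; saline control. Heart, liver, spleen, lung and kidney were fixed in 4% paraformaldehyde, paraffin-embedded, sectioned at 5 μm, H&E stained and examined microscopically.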

MCF7 [12] = experiment: Cytotoxicity against human MCF7 cells at 10 to 50 uM after 24 hrs by LDH assay; type: functional, cell-based
How it was run: (§4)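 Membrane integrity assay on MCF-7 and Bel-7402 cells seeded at ~5 × 10^3 per well for 24 h, then given compounds at 10, 20 or 50 μM. Culture medium collected and assayed with CytoTox-ONE LDH reagent for 10 min, followed by stop solution. Fluorescence read at Ex 560/Em 590 nm. Expressed as percentage of unstimulated cells.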

Mus musculus [13] = experiment: Nephrotoxicity in Balb/c nude mouse xenografted with human MCF7 cells assessed as morphological changes in kidney at 20 mg/kg/day, iv for 4 weeks by hematoxylin and eosin staining based microscopic method; type: toxicity, organism-based; settings: in vivo, 672 h; how it was run: as §3
Mus musculus [14] = experiment: Cardiotoxicity in Balb/c nude mouse xenografted with human MCF7 cells assessed as morphological changes in heart at 20 mg/kg/day, iv for 4 weeks by hematoxylin and eosin staining based microscopic method; type: toxicity, organism-based; settings: in vivo, 672 h
How it was run: (§5)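 Male BALB/c nude mice (6 weeks old) carrying subcutaneous MCF-7 xenografts (1 × 10^6 cells). Dosed iv 20 mg/kg daily for 28 days in 10% DMF/2% poloxamer/88% saline; six mice per group. Organs then fixed in 4% paraformaldehyde, paraffin-embedded, cut at 5 μm, stained with Harris hematoxylin and eosin-phloxine, and examined by light microscopy.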

Mus musculus [15] = experiment: Toxicity in Balb/c nude mouse xenografted with human MCF7 cells assessed as morphological changes in spleen at 20 mg/kg/day, iv for 4 weeks by hematoxylin and eosin staining based microscopic method; type: organism-based; settings: in vivo, 672 h; how it was run: as §3
Mus musculus [16] = experiment: Hepatotoxicity in Balb/c nude mouse xenografted with human MCF7 cells assessed as morphological changes in liver at 20 mg/kg/day, iv for 4 weeks by hematoxylin and eosin staining based microscopic method; type: toxicity, organism-based; settings: in vivo, 672 h; how it was run: as §5
Bel-7402 [17] = experiment: Cytotoxicity against human Bel7402 cells at 10 to 50 uM after 24 hrs by LDH assay; type: functional, cell-based; how it was run: as §4

Row | Compound | inhibition in vivo at 20 mg/kg/day (MCF7 [1]) [%] | Activity (Bel-7402 [2]) | IC50 (Bel-7402 [3]) [µM] | IC50 (K562) [µM] | IC50 (MCF7 [4]) [µM] | IC50 (MGC-803) [µM] | Ratio IC50 [5] | IC50 (BEL-7404 tumor cell line) [µM] | IC50 [7] [µM] | IC50 (KB 3-1) [µM] | IC50 [8] [µM] | IC50 (NCI-H460) [µM] | IC50 [9] [µM] | Activity (MCF7 [12]) | Activity (Bel-7402 [17]) | further results
1 | O=P1(N(CCCl)CCCl)NCCCO1 (configuration not stated) [CYCLOPHOSPHAMIDE ANHYDROUS] | 64.6 |  |  |  |  |  |  |  |  |  |  |  |  |  |  | 
2 | C=C1C(=O)[C@@]23[C@@H]4OC(C)(C)O[C@@]25OC[C@]2([C@@H](OS(C)(=O)=O)CCC(C)(C)[C@H]2[C@@H]5O)[C@@H]3CC[C@@H]14 |  | Active |  |  |  |  |  |  |  |  |  |  |  |  |  | 
3 | C=C1C(=O)[C@]23[C@H](OC(C)=O)[C@H]1CC[C@H]2[C@]12C=C[C@H](OC(C)=O)C(C)(C)[C@H]1[C@H](O)[C@]3(O)OC2 |  | Active | 2.07 | 1.88 | 4.13 | 3.09 |  |  |  |  |  |  |  |  |  | 
4 | C=C1C(=O)[C@]23[C@H](OC(=O)c4cccc(C)c4)[C@H]1CC[C@H]2[C@]12C=CCC(C)(C)[C@H]1[C@H](O)[C@]3(O)OC2 |  |  | 0.45 | 1.27 | 0.18 | 1.02 | <1 | 6.56 | 1.01 | 6.21 | 3.42 | 2.44 | 14.2 |  |  | Ratio IC50 [6]: 14.58
5 | C=C1C(=O)[C@]23[C@H](O)[C@H]1CC[C@H]2[C@]12C=CCC(C)(C)[C@H]1[C@H](O)[C@]3(O)OC2 | 61.6 | Active | 1.59 | 0.22 | 1.99 | 1.22 | <1 | 3.91 | 2.98 | 5.16 | 4.98 | 2.69 | 11.1 | inactive | inactive | Activity (Mus musculus [10]): Non-Toxic; Activity (Mus musculus [11]): Non-Toxic; Activity (Mus musculus [13]): Non-Toxic; Activity (Mus musculus [14]): Non-Toxic; Activity (Mus musculus [15]): Non-Toxic; Activity (Mus musculus [16]): Non-Toxic
6 | C=C1C(=O)[C@]23[C@H](O)[C@H]1CC[C@H]2[C@]12C=CC(=O)C(C)(C)[C@H]1[C@H](O)[C@]3(O)OC2 |  | Active | 3.43 | 2.79 | 11.1 | 5.58 | <1 | 16.2 | 16.1 | 16.7 | 15.1 | 19.2 | 54 | inactive | inactive | 
7 | C=C1C(=O)[C@@]23[C@@H]4OC(C)(C)O[C@@]25OC[C@]2(C=CCC(C)(C)[C@H]2[C@@H]5O)[C@@H]3CC[C@@H]14 |  | Active | 3.66 | 7.98 | 1.49 | 3.61 |  |  |  |  |  |  |  |  |  | 
8 | C=C1C(=O)[C@@]23[C@@H]4OC(C)(C)O[C@@]25OC[C@]2([C@@H]6O[C@@H]6CC(C)(C)[C@H]2[C@@H]5O)[C@@H]3CC[C@@H]14 |  | Active | 1.32 | 1.66 | 1.58 | 1.42 |  |  |  |  |  |  |  |  |  | 
9 | C=C1C(=O)[C@]23[C@H](O)[C@H]1CC[C@H]2[C@@]12CO[C@]3(O)[C@@H](O)[C@@H]1C(C)(C)CC[C@@H]2O [ORIDONIN] | 58.9 |  | 5.41 | 4.33 | 17.9 | 9.06 |  | 17.9 | 10.8 | 13.2 | 17.2 | 20.5 | 25.9 | inactive | inactive | Ratio IC50 [6]: 6; Activity (Mus musculus [10]): Non-Toxic; Activity (Mus musculus [11]): Non-Toxic; Activity (Mus musculus [13]): Non-Toxic; Activity (Mus musculus [14]): Non-Toxic; Activity (Mus musculus [15]): Non-Toxic; Activity (Mus musculus [16]): Non-Toxic
10 | C=C1C(=O)[C@]23[C@H](O)[C@H]1CC[C@H]2[C@@]12CO[C@@]3(O)[C@@H](O)[C@@H]1C(C)(C)C[C@H](Cl)[C@H]2O |  |  | 1.69 | 2.3 | 3.43 | 3.18 | <1 | 6.96 | 5.92 | 6.54 | 5.98 | 8.8 | 49 | inactive | inactive | 
